AHR act = activates the human aryl hydrocarbon receptor | activation, % at 5 µM | AHR-responsive luciferase reporter cells, luminescence | 320,000 compounds, 2.5% hits; in the data active = activation above about 47%;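 note: 0% = vehicle wells and 100% = reference agonist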
Target sequence (P35869 whole entry, looked up): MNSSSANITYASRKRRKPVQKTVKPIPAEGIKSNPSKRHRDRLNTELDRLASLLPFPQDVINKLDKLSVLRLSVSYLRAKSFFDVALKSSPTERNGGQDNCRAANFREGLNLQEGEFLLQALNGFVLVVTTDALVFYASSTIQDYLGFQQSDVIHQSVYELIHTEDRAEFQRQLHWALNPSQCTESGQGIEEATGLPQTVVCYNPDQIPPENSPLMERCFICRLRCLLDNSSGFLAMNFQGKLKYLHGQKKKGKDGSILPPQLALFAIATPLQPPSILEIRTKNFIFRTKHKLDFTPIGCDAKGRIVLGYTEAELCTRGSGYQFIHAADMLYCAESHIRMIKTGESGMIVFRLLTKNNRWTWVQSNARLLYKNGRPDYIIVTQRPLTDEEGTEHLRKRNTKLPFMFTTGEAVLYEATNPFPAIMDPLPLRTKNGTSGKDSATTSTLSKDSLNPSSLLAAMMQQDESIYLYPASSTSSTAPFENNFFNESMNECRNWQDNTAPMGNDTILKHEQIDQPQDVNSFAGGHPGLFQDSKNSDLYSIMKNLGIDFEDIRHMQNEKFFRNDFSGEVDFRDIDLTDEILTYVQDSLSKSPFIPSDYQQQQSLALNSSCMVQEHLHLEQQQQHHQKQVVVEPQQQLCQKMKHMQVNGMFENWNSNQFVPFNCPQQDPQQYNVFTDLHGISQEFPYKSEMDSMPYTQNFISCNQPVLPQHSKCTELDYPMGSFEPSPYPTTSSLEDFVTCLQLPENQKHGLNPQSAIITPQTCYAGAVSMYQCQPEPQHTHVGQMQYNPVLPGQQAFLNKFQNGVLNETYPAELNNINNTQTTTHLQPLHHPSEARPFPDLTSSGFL
SR-BI DiI-HDL act = SR-BI HDL lipid transfer activation; CHO ldlA[mSR-BI] cells, DiI-HDL uptake fluorescence, 3 h; 100 = double the neutral-control signal; activation, % at 12.5 µM; 320,000 compounds, 0.096% hits;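 active = mean replicate activation of at least 60% and every replicate at or above 60%; inconclusive = mean or all-replicate condition met, but not both; inactive = mean below 60% and not all replicates reaching 60%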;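 note: 0% = median plate neutral-control signal and 100% = twice that signal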
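Test system: SR-BI-overexpressing, LDLR-lacking CHO cells; Also added: labelled HDL, 10 µg/mL; Measured by: bottom-read cell fluorescence after medium removal, ex 550/em 595 nm; Timing: 3 h uptake period with compound, 37 °C; Buffer or medium: F12, 0.5% BSA, 25 mM HEPES; Doses: single compound concentration, delivered by pin transfer.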
FXN GAA850 act = frataxin GAA850 promoter activation | AID 540364 | 360,000 compounds, 0.56% hits | HEK293 lucGAA850 FXN promoter luciferase reporter, 24 h; percent of 10 µM SAHA response | activation, % at 6 µM;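 active = activation above the average of all compounds screened plus 3 SD, cutoff fixed separately per campaign, cut at about 7.5% in these data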;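 note: 0% = DMSO wells and 100% = 10 µM SAHA wells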
SR-BI DiI inh = mouse SR-BI HDL lipid transfer inhibition | Q61009 | ldlA[mSR-BI] CHO cells, DiI-HDL uptake fluorescence, 3 h | inhibition, % at 12.5 µM | 320,000 compounds, 0.96% hits | AID 488896;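 active = mean replicate inhibition of at least 70% and a set share of replicates each scoring 70 or more; inconclusive = meets just one of the two criteria; inactive = fails both criteria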;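 note: 0% = median of neutral control wells and 100% = median of positive control wells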
GASC-1 inh = blocks human GASC-1 demethylase activity; GST-JMJD2C(1-420) H3K9me3 demethylation, DELFIA europium; inhibition, % at 2.35 µM; 330,000 compounds, 0.069% hits;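 active = more than half of a compound's replicate wells show inhibition beyond 50%, single wells judged on their own value; inconclusive = some, but no more than half, of replicates pass 50% inhibition; inactive = no replicate passes 50% inhibition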;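 note: signal counts dimethyl H3K9 product captured on neutravidin plate; 0% = median of DMSO wells and 100% = 0.3 times that DMSO median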
An asterisk follows results filed as active; i = inactive; ? = inconclusive; . = not tested or not shown. An excerpt weighted towards active compounds, which were near 3.7% of everything screened.

SMILES | AHR act | SR-BI DiI-HDL act | FXN GAA850 act | SR-BI DiI inh | GASC-1 inh
Nc1ccccc1N1C(=O)c2cccc3cccc(c23)C1=O | 66.9* | . | 2.7 | . | -2.4
O=C1CC2(CCN(C(=O)c3c(F)cccc3Cl)CC2)Oc2ccccc21 | -0.5 | 22.2 | -2.3 | -22.2 | -16.8
CN1CCSc2ccc(C(=O)Nc3cccc(F)c3)cc21 | 125.7* | . | 4.6 | . | -6.8
Cc1[nH]c2ccccc2c1/C=N/NC(=O)CCC(=O)Nc1ccccc1 | 17.6 | -16.1 | 1.9 | 16.1 | 5.8
Cc1ccccc1C(=O)N1CCN(c2ccc(NC(=O)c3cccc(OC(C)C)c3)cc2)CC1 | 3.2 | -73.8 | -0.8 | 73.8* | -2.3
Brc1ccccc1-c1nc2c3ccccc3ncn2n1 | 65.6* | -13.8 | 3.6 | 13.8 | 3.1
O=C(CN1c2ccccc2Sc2ccccc21)NNC(=S)Nc1ccc(Cl)cc1Cl | 5.7 | -75.9 | -0.3 | 75.9* | 4.0
Cc1sc(NC(=O)c2ccc(Br)s2)c(C(N)=O)c1C | 58.6* | -38.7 | 1.9 | 38.7 | 0.7
Nc1[nH]n2c(=O)c3c(nc2c1N=Nc1ccc(Cl)cc1)CCCC3 | 57.2* | 14.4 | 2.1 | -14.4 | -1.8
Cc1csc(N/N=C/c2c(F)cccc2Cl)n1 | 57.2* | -10.0 | 1.4 | 10.0 | -19.0
COCCn1nnnc1C(c1ccccc1OC)N1CCN(c2ccccc2)CC1 (stereo not drawn) | 66.9* | 32.6 | 0.5 | -32.6 | 6.9
CN(Cc1ccccc1)C(=S)Nc1ccc2nc3n(c(=O)c2c1)CCCCC3 | -1.2 | -54.1 | -1.1 | 54.1 | 5.3
Brc1ccc(N=Cc2ccccn2)cc1 | 55.4* | . | 2.0 | . | -0.3
N#C/C(=C/c1cn(-c2ccccc2)nc1-c1cccc(OCc2ccccc2)c1)C(=O)NCCCn1ccnc1 | 13.5 | 84.4* | 1.1 | -84.3 | -1.9
C#CCNC(=O)C1=C[C@H](c2cn(C(C)=O)c3ccccc23)C[C@H](OCc2ccc(CO)cc2)O1 | 40.5 | -9.4 | -4.4 | 9.4 | -2.0
COc1ccc(Br)cc1/C=N/NC(=O)c1ccc(COc2ccc3c(c2)CCC3)o1 | 62.0* | -54.1 | -0.1 | 54.1 | -4.0
COc1cc(/C=C/C(=O)N2CCCc3ccccc32)cc(OC)c1OC | 55.0* | 3.1 | -0.7 | -3.1 | 5.6
O=C(NCCN1CCN(c2ccccc2)CC1)c1cccn2c(=O)c3cc(Cl)ccc3nc12 | 94.2* | 4.1 | 0.4 | -4.1 | ?
Clc1ccccc1-c1nc(/C=N/N2CCOCC2)c2ccccn12 | 13.4 | -40.7 | 2.4 | 40.7 | 7.4
CCOCCCN(C)C1CCN(C(=O)c2oc3ccccc3c2NC(=O)Cc2ccc(F)cc2)CC1 | -1.2 | -1.3 | -0.2 | 1.3 | -1.9
Cc1cc(C)cc(OCc2nnc(SCC(=O)N3CCN(c4ccccc4)CC3)o2)c1 | 14.5 | -79.4 | 0.4 | 79.4* | -7.2
COc1ccc(Cl)cc1Nc1nc(-c2cccnc2)cs1 | 18.7 | -21.9 | 1.2 | 21.9 | -4.4
CCOC(=O)c1c(C)n(C)c2ccc(OC)c(NC(=O)c3cccs3)c12 | 20.1 | -10.4 | 0.2 | 10.4 | -4.3
Cc1ccc(NC(=O)c2ccc(NC(=O)c3ccccc3)cc2)cc1C | -1.1 | -59.8 | -0.6 | 59.8 | 0.2
CCOC(=O)C1(C)C(C(=O)OC)=C(c2ccc(OC)cc2)c2ccccc2N1C(=O)OC (stereo not drawn) | . | 17.8 | -1.0 | -17.8 | .
SMILES | AHR act | SR-BI DiI-HDL act | FXN GAA850 act | SR-BI DiI inh | GASC-1 inh
Cc1cc(C(=O)Nc2ccc(Cl)cc2)on1 | 23.1 | -5.2 | 1.9 | 5.2 | -0.1
OCc1csc(=Nc2ccccc2)n1-c1ccccc1 | 5.6 | -2.5 | 0.6 | 2.5 | 57.3*
COC(=O)c1ccc2c(c1)C(C)(C)C(/C=C/c1ccccc1O)=[N+]2C | 8.3 | -75.5 | -6.9 | 75.5* | -4.5
CCCc1cc(C(=O)Nc2cc(OC)c(Cl)cc2OC)no1 | 62.0* | -60.1 | -0.1 | 60.1 | -5.3
O=C(NC(c1ccc(Cl)cc1)c1cnccn1)C1CCN(Cc2cccc(C(F)(F)F)c2)CC1 (stereo not drawn) | . | . | -0.2 | . | .
CN(C(=O)C1CCCCN1S(=O)(=O)c1ccccc1)c1ccccc1 (stereo not drawn) | 3.7 | 9.5 | 0.5 | -9.5 | 10.6
Cc1ccc(-n2c(C)cc(/C=C3\NC(=O)NC3=O)c2C)c(C)c1 | 40.2 | -12.4 | 0.8 | 12.4 | 2.4
CCOC(=O)COn1c(=O)c(-c2cc3ccccc3o2)[n+]([O-])c2ccccc21 | 61.6* | -10.4 | 3.0 | 10.4 | -4.9
O=C1CCn2nc(-c3ccc(Cl)cc3)cc2N1 | 47.5* | -2.4 | 2.9 | 2.4 | -20.5
CCN(CC(=O)Nc1ccccc1OC)C(=O)CSCc1ccc(C)cc1 | 7.8 | -9.2 | 1.8 | 9.2 | -5.2

Screening results deposited in PubChem BioAssay by several laboratories.
